Experimental data taken from PMC9553801 (Clinical Pharmacokinetics, 2022).
Several values for one entry are separate records, joined by “and”; a condition that tells them apart may be missing. Equal values may be shown once. Read-outs that look alike come from different tables or passages of the source.

How the values were obtained:
[1] = patients with severe renal impairment (CrCL of 15 mL/min) compared with healthy participants; cited from earlier work
Safety and tolerability = type: in vivo, human; settings: for Any AE / Headache / Somnolence: single oral 60 mg
[2] = type: in vivo, human; settings: for AUC / AUC(0-t) / AUC(0-inf) / Cmax / Tmax / half-life: human, plasma, po, 60 mg; for AUC: AUC96, single oral 60 mg; for AUC / AUC(0-t) / AUC(0-inf) / Cmax / %Urt (percentage dose recovered in urine) / CLT/F (apparent total body clearance): adjusted geometric mean (%CV); for AUC(0-t): AUCt; for AUC(0-t) / AUC(0-inf) / Cmax / Tmax / half-life / %Urt (percentage dose recovered in urine) / CLT/F (apparent total body clearance): single oral 60 mg; for Cmax: n = 8; for Tmax: median (minimum–maximum); for half-life: T½ (terminal plasma half-life), mean (SD)
Summary of the method: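 There were three eGFR-defined groups (MDRD; n = 8 each, matched by age, weight and sex). Each participant received one oral 60 mg dose after a standard meal, with serial plasma and urine collection. Plasma concentrations were measured by validated LC-MS/MS. Urine recovery was the sum of concentration × urine volume per collection interval, expressed as % of dose. CLT/F came from plasma concentration-time data. Values are adjusted geometric mean (%CV).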

[3] = Linear regression of log-transformed PK parameters versus eGFR or CrCL; type: in vivo, human; settings: for increase in overall exposure: regression analysis
aPTT = assay: Activated partial thromboplastin time; type: in vivo, human; settings: for aPTT percentage change from baseline at mean peak: single oral 60 mg
Summary of the method: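 Participants (n = 8 per group) were grouped by eGFR (MDRD formula): normal ≥ 90, moderate ≥ 30 to ≤ 59, or severe < 30 mL/min/1.73 m2 (not on dialysis). They were matched by age, body weight and sex. Each received a single oral dose of test compound after a standard meal. aPTT was an exploratory PD biomarker, measured by a validated central-laboratory assay. Baseline was predose Day 1.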

[4] = previous first-in-human study; cited from earlier work
[5] = Milvexian plasma protein binding by LC-MS/MS; type: in vitro ADME, human; settings: adjusted geometric mean (%CV); for fraction unbound: human, plasma, %fu (fraction of unbound drug)
Summary of the method: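 The severe group had eGFR < 30 mL/min/1.73 m2 (MDRD) and no dialysis, and received a single oral 60 mg dose after a standard meal. A designated protein-binding blood sample was analysed for […] test compound by validated LC-MS/MS. Results were reported as adjusted geometric mean (%CV).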

[6] = patients undergoing dialysis compared with healthy participants; cited from earlier work
[7] = single dose 60 mg, all 24 participants
[8] = moderate renal impairment, n = 8
[9] = CrCL 30 vs CrCL 90 mL/min, CrCL-based regression
[10] = eGFR 15 vs eGFR 90 mL/min/1.73 m^2, eGFR-based regression
[11] = eGFR 30 vs eGFR 90 mL/min/1.73 m^2, eGFR-based regression

SMILES: COc1ccc(-n2nc(C(N)=O)c3c2C(=O)N(c2ccc(N4CCCCC4=O)cc2)CC3)cc1 [apixaban]
- increase in exposure [1]: 44%

SMILES: C[C@@H]1CCC[C@H](n2cnc(-c3cc(Cl)ccc3-n3cc(Cl)nn3)cc2=O)c2cc(ccn2)-c2c(cnn2C(F)F)NC1=O [milvexian, Milvexian]
- participants reporting headache (Safety and tolerability; [7]): 8.3%
- participants reporting one AE (Safety and tolerability; [7]): 12.5%
- participants reporting somnolence (Safety and tolerability; [7]): 4.2%
- bleeding events (Safety and tolerability; single dose 60 mg, all renal function groups): No bleeding events were reported
- Any AE (Safety and tolerability; [8]): 1 (12.5) n (%)
- Headache (Safety and tolerability; [8]): 1 (12.5) n (%)
- Somnolence (Safety and tolerability; [8]): 0 n (%)
- Any AE (Safety and tolerability; normal renal function, n = 8): 1 (12.5) n (%)
- Headache (Safety and tolerability; normal renal function, n = 8): 0 n (%)
- Somnolence (Safety and tolerability; normal renal function, n = 8): 1 (12.5) n (%)
- Any AE (Safety and tolerability; severe renal impairment, n = 8): 1 (12.5) n (%)
- Headache (Safety and tolerability; severe renal impairment, n = 8): 1 (12.5) n (%)
- Somnolence (Safety and tolerability; severe renal impairment, n = 8): 0 n (%)
- Any AE (Safety and tolerability; total, N = 24): 3 (12.5) n (%)
- Headache (Safety and tolerability; total, N = 24): 2 (8.3) n (%)
- Somnolence (Safety and tolerability; total, N = 24): 1 (4.2) n (%)
- AUC ([2]; moderate renal impairment): 5020 ng·h/mL
- AUC ([2]; normal renal function): 3880 ng·h/mL
- AUC ([2]; severe renal impairment): 7170 ng·h/mL
- AUC(0-t) ([2]; moderate renal impairment): 5000 ng·h/mL
- AUC(0-t) ([2]; normal renal function): 3860 ng·h/mL
- AUC(0-t) ([2]; severe renal impairment): 7090 ng·h/mL
- AUC(0-inf) ([2]; moderate renal impairment): 5150 ng·h/mL
- AUC(0-inf) ([2]; normal renal function): 3920 ng·h/mL
- AUC(0-inf) ([2]; severe renal impairment): 7410 ng·h/mL
- Cmax ([2]; moderate renal impairment (eGFR ≥ 30 to ≤ 59)): 406 ng/mL
- Cmax ([2]; normal renal function (eGFR ≥ 90)): 462 ng/mL
- Cmax ([2]; severe renal impairment (eGFR < 30)): 462 ng/mL
- Tmax ([2]; moderate renal impairment): 4.75 h
- Tmax ([2]; normal renal function): 4.5 h
- Tmax ([2]; severe renal impairment): 5 h
- half-life ([2]; moderate renal impairment): 18 h
- half-life ([2]; normal renal function): 13.8 h
- half-life ([2]; severe renal impairment): 17.7 h
- %Urt (percentage dose recovered in urine) ([2]; moderate renal impairment): 7.64 (33) %
- CLT/F (apparent total body clearance) ([2]; moderate renal impairment): 11.6 L/h and 11.6 (32) L/h
- %Urt (percentage dose recovered in urine) ([2]; normal renal function): 10.5 (45) %
- CLT/F (apparent total body clearance) ([2]; normal renal function): 15.3 L/h and 15.3 (36) L/h
- %Urt (percentage dose recovered in urine) ([2]; severe renal impairment): 3.14 (75) %
- CLT/F (apparent total body clearance) ([2]; severe renal impairment): 8.10 L/h and 8.10 (37) L/h
- increase in AUCt ([3]; CrCL 15 vs CrCL 90 mL/min, CrCL-based regression): 49%
- increase in AUCt [3, 9]: 38%
- increase in AUC∞ [3, 9]: 40%
- increase in AUCt [3, 10]: 50%
- increase in AUC∞ [3, 10]: 54%
- increase in AUCt [3, 11]: 39%
- increase in AUC∞ [3, 11]: 41%
- increase in overall exposure ([3]; moderate renal impairment group): approximately 40%
- increase in overall exposure ([3]; severe renal impairment group): ~50%
- aPTT percentage change from baseline at mean peak (aPTT; moderate renal impairment, 5 h postdose): 97%
- aPTT percentage change from baseline at mean peak (aPTT; normal renal function, 5 h postdose): 127%
- aPTT percentage change from baseline at mean peak (aPTT; severe renal impairment, 6 h postdose): 100%
- effect on aPTT (aPTT; single oral dose, all renal function groups): concentration-dependent prolongation of aPTT
- renal excretion [4]: below 20%
- fraction unbound ([5]; moderate renal impairment): 0.0881
- fraction unbound ([5]; normal renal function): 0.0885
- fraction unbound ([5]; severe renal impairment): 0.084
- %Protein binding ([5]; severe renal impairment): 91.5 (1) %

SMILES: O=C(NC[C@H]1CN(c2ccc(N3CCOCC3=O)cc2)C(=O)O1)c1ccc(Cl)s1 [rivaroxaban]
- increase in exposure [6]: 56%
